Measurements as given in ChEMBL document CHEMBL4014336 (J Med Chem, 2017).

Tests used:
[1] = Permeability from apical to basolateral side in human Caco2 cells; assay type: ADME, cell-based; conditions: Caco-2, read-out: permeability
[2] = AUC (0 to 24 hrs) in mouse at 5 mg/kg, iv; assay type: ADME, organism-based; design: time < 24 hr, dose 5 mg/kg, route intravenous; conditions: in vivo
Mus musculus [3] = test: In vivo inhibition of 11beta-HSD1 in po dosed non-fasting diet-induced obese mouse assessed as decrease in corticosterone excursion in plasma pretreated for 60 mins followed by DHC administration measured up to 120 mins by enzyme immunosorbent assay; assay type: functional
How it was run: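 Nonfasting diet-induced obese male mice, groups of n = 6 matched for body weight; tail bleed at −60 min, then oral vehicle (0.5% Methocel, 0.1% Tween 80 in water) or drug. At 60 min, bleed and oral DHC 10 mg/kg. Bleeds at 30, 60 and 120 min post-DHC. Plasma corticosterone measured by enzyme immunosorbent assay; drug levels in terminal bleed.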

Cytochrome P450 2C8 = Cytochrome P450 2C8 (Homo sapiens, UniProt P10632); test: Inhibition of CYP2C8 (unknown origin); assay type: ADME
Chain of Cytochrome P450 2C8 (P10632 whole entry): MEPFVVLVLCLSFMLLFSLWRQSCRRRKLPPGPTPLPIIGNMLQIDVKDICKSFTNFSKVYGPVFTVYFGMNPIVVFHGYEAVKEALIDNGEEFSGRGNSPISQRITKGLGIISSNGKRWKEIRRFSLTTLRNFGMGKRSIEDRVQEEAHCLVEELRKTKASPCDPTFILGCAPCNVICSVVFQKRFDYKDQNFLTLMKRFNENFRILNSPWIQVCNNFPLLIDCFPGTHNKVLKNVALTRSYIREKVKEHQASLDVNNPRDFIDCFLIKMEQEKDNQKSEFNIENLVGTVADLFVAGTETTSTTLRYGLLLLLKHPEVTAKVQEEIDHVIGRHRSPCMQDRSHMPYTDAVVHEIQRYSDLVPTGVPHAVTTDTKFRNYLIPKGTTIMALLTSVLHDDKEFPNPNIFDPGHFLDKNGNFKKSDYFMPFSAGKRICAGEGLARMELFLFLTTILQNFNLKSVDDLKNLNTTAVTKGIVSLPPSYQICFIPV

Liver [4] = test: Metabolic stability in human liver microsomes assessed as parent compound remaining after 10 mins; assay type: ADME, microsome; conditions: microsomes, 10 min
How it was run: (§1)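 Parent compound remaining after a 10 min incubation with human, mouse or rat liver microsomes.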

Plasma [5] = test: Drug metabolism in cynomolgus monkey plasma assessed as ketone A formation at 1 mg/kg, iv; assay type: ADME, organism-based, Macaca fascicularis; conditions: in vivo
[6] = Tmax in non-fasting diet-induced obese cynomolgus monkey administered via oral gavage; assay type: ADME, Macaca fascicularis; conditions: in vivo
[7] = MRT in cynomolgus monkey at 1 mg/kg, iv; assay type: ADME, organism-based, Macaca fascicularis; conditions: in vivo
Liver [8] = test: Metabolic stability in rat liver microsomes assessed as parent compound remaining after 10 mins; assay type: ADME, microsome; conditions: microsomes, 10 min; how it was run: as §1
in vivo = conditions: mouse, liver / plasma, iv, 5 mg/kg
[9] = Protein binding in human plasma; assay type: ADME, cell-free; conditions: read-out: PPB (converted)
Cytochrome P450 3A4 = Cytochrome P450 3A4 (Homo sapiens, UniProt P08684); test: Inhibition of CYP3A4 (unknown origin); assay type: ADME
Rattus norvegicus [10] = test: Renal toxicity in rat at 300 mg/kg for 2 weeks; assay type: organism-based; conditions: in vivo, 336 h
How it was run: (§2)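 Exploratory rat toxicology study lasting 2 weeks, with 300 mg/kg as the highest dose given. The study assessed hypokalemia, plasma volume expansion, hypertension and renal toxicity.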

[11] = Half life in human liver microsomes; assay type: ADME, microsome
How it was run: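 Human liver microsome incubation; parent half-life determined.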

[12] = Protein binding in cynomolgus monkey plasma; assay type: ADME, cell-free, Macaca fascicularis; conditions: read-out: PPB (converted)
[13] = Total plasma clearance in cynomolgus monkey at 1 mg/kg, iv; assay type: ADME, organism-based, Macaca fascicularis
Cytochrome P450 2B6 = Cytochrome P450 2B6 (Homo sapiens, UniProt P20813); test: Inhibition of CYP2B6 (unknown origin); assay type: ADME
Rattus norvegicus [14] = test: Volume of distribution at steady state in rat at […], iv; assay type: ADME, organism-based; conditions: in vivo
Cytochrome P450 2D6 = Cytochrome P450 2D6 (Homo sapiens, UniProt P10635); test: Inhibition of CYP2D6 (unknown origin); assay type: ADME
Chain of Cytochrome P450 2D6 (P10635 whole entry): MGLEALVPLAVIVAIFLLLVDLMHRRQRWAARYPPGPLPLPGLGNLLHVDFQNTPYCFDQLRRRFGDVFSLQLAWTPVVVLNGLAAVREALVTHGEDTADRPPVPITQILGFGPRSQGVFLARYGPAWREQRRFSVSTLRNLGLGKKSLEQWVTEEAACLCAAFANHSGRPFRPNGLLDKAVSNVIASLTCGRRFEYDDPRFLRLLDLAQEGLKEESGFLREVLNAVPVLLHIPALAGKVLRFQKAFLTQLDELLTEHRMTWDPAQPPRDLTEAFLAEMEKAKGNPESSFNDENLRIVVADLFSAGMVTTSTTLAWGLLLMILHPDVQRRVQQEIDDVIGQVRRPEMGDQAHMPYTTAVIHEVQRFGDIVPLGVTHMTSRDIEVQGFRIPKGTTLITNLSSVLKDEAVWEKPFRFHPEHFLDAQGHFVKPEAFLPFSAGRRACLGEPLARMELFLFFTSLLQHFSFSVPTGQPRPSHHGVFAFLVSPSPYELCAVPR

[15] = AUC (0 to 24 hrs) in dog at 1 mg/kg, iv; assay type: ADME, organism-based, Canis lupus familiaris; design: time < 24 hr, dose 1 mg/kg, route intravenous; conditions: in vivo
[16] = target: 11-beta-hydroxysteroid dehydrogenase type 2 (Mus musculus, UniProt P51661); test: Inhibition of mouse 11beta-HSD2
Chain of 11-beta-hydroxysteroid dehydrogenase type 2 (P51661 whole entry): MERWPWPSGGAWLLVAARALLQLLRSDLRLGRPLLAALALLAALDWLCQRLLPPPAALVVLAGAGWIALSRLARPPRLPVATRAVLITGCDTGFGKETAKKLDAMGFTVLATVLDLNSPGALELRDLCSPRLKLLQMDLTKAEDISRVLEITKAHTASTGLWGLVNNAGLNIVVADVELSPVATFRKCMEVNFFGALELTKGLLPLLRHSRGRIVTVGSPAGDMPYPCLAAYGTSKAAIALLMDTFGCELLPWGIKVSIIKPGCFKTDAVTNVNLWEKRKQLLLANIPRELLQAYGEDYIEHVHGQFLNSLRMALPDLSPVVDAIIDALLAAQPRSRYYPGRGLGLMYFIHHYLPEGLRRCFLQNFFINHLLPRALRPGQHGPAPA

[17] = Volume of distribution at steady state in dog at 1 mg/kg, iv; assay type: ADME, organism-based, Canis lupus familiaris; conditions: in vivo, read-out: Vdss
[18] = Oral bioavailability in rat at 10 mg/kg; assay type: ADME, organism-based; conditions: in vivo
[19] = Oral bioavailability in dog at 2 mg/kg; assay type: ADME, organism-based, Canis lupus familiaris; conditions: in vivo
Cytochrome P450 2C9 = Cytochrome P450 2C9 (Homo sapiens, UniProt P11712); test: Inhibition of CYP2C9 (unknown origin); assay type: ADME
Chain of Cytochrome P450 2C9 (P11712 whole entry): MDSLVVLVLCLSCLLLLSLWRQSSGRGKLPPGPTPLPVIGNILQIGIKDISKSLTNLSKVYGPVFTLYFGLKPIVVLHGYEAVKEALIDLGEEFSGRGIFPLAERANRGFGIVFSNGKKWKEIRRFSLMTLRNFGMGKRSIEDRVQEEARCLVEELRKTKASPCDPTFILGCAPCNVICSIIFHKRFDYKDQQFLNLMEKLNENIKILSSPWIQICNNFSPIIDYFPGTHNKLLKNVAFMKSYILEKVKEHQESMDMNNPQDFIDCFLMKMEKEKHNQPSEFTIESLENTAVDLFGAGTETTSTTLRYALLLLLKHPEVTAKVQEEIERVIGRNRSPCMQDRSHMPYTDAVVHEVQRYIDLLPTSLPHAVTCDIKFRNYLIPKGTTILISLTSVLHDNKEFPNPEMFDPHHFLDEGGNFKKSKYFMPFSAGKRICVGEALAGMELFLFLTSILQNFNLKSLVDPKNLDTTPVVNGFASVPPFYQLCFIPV

[20] = AUC (0 to 24 hrs) in cynomolgus monkey at 1 mg/kg, iv; assay type: ADME, organism-based, Macaca fascicularis; design: dose 1 mg/kg, time < 24 hr, route intravenous; conditions: in vivo
Cytochrome P450 1A2 = Cytochrome P450 1A2 (Homo sapiens, UniProt P05177); test: Inhibition of CYP1A2 (unknown origin); assay type: ADME
Chain of Cytochrome P450 1A2 (P05177 whole entry): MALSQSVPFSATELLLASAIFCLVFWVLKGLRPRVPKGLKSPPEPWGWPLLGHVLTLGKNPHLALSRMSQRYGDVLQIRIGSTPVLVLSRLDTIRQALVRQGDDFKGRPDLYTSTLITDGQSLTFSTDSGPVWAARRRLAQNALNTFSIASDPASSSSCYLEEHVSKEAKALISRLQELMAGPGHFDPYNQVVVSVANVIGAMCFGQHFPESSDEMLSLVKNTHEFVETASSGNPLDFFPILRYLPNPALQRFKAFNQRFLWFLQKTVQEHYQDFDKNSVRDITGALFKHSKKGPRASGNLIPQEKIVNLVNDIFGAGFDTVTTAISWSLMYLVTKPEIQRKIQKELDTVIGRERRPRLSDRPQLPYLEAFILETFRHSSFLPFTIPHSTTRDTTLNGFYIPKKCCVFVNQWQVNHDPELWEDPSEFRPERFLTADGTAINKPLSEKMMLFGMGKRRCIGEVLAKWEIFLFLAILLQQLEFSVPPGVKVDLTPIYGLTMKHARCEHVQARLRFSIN

Cytochrome P450 2A6 = Cytochrome P450 2A6 (Homo sapiens, UniProt P11509); test: Inhibition of CYP2A6 (unknown origin); assay type: ADME
Rattus norvegicus [21] = test: Toxicity in rat assessed as hypertension at 300 mg/kg for 2 weeks; assay type: organism-based; conditions: in vivo, 336 h; how it was run: as §2
[22] = MRT in dog at 1 mg/kg, iv; assay type: ADME, organism-based, Canis lupus familiaris; conditions: in vivo
Cytochrome P450 2C19 = Cytochrome P450 2C19 (Homo sapiens, UniProt P33261); test: Inhibition of CYP2C19 (unknown origin); assay type: ADME
Chain of Cytochrome P450 2C19 (P33261 whole entry): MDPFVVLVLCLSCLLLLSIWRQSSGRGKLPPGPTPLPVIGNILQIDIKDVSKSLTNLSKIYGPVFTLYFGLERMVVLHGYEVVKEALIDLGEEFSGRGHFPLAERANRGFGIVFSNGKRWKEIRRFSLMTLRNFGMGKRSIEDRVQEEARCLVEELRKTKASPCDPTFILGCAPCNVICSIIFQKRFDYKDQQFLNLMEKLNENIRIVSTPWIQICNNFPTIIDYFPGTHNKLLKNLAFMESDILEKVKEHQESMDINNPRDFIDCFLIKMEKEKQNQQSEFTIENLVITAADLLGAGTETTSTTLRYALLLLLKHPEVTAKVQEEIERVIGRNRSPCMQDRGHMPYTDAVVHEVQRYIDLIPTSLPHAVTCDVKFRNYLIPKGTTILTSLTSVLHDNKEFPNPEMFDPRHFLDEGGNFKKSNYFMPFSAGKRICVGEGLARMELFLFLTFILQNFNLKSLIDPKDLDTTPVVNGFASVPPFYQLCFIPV

[23] = Metabolic stability in human liver microsomes assessed as UGT-mediated glucuronidation of compound by measuring half life in presence of UDPGA; assay type: ADME
How it was run: (§3)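 Liver microsomal glucuronidation incubations in the presence of UDPGA; parent half-life determined.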

Mus musculus [24] = test: In vivo inhibition of 11beta-HSD1 in po dosed non-fasting diet-induced obese mouse assessed as plasma concentration required to show decrease in corticosterone excursion pretreated for 60 mins followed by DHC administration measured up to 120 mins by enzyme immunosorbent assay; assay type: functional, organism-based
How it was run: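 Nonfasting diet-induced obese male mice, groups of n = 6 matched for body weight. Tail bleed at −60 min, then oral dosing with vehicle (0.5% Methocel, 0.1% Tween 80 in water) or drug. DHC 10 mg/kg given orally 60 min later. Bleeds at 30, 60 and 120 min after DHC. Plasma corticosterone measured by enzyme immunosorbent assay. Drug levels measured in terminal bleed samples.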

Plasma [25] = test: Fraction unbound in cynomolgus monkey plasma at 1 mg/kg after 24 hrs; assay type: ADME, organism-based, Macaca fascicularis; conditions: in vivo
hERG = hERG (Homo sapiens, UniProt Q12809); test: Inhibition of human ERG at 30 uM by patch clamp assay relative to control
Chain of hERG (Q12809 whole entry): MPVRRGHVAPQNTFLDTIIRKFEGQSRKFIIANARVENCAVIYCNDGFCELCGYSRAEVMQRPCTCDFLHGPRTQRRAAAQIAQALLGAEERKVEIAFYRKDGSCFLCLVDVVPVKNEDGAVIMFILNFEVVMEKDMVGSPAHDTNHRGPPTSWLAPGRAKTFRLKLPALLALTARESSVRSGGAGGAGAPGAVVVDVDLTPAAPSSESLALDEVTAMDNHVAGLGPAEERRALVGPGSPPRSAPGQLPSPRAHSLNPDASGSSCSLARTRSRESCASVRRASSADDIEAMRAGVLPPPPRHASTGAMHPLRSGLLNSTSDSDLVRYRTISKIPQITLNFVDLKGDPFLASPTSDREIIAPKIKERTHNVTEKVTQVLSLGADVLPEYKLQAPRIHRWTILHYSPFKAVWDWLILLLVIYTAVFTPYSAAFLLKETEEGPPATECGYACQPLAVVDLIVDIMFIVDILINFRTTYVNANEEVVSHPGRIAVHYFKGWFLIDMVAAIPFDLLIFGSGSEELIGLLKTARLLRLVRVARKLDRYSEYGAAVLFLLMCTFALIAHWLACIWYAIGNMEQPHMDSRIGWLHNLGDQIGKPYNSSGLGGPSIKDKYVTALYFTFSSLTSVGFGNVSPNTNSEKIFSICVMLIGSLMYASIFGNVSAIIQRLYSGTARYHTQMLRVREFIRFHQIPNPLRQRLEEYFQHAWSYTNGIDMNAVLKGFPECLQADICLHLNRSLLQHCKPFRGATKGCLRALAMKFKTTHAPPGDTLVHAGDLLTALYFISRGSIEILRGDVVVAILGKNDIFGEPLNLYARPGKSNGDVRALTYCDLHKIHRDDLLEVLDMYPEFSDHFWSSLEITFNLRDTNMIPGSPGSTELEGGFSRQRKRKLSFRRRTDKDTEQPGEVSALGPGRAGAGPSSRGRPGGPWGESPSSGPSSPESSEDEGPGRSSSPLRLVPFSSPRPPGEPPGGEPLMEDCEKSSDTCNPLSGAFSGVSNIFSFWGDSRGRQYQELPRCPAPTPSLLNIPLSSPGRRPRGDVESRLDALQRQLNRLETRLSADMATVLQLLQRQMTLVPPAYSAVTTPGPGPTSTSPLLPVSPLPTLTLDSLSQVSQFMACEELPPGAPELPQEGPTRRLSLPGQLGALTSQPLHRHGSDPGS
How it was run: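 hERG channel, patch clamp; percent inhibition at 30 μM.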

Cytochrome P450 2E1 = Cytochrome P450 2E1 (Homo sapiens, UniProt P05181); test: Inhibition of CYP2E1 (unknown origin); assay type: ADME
Chain of Cytochrome P450 2E1 (P05181 whole entry): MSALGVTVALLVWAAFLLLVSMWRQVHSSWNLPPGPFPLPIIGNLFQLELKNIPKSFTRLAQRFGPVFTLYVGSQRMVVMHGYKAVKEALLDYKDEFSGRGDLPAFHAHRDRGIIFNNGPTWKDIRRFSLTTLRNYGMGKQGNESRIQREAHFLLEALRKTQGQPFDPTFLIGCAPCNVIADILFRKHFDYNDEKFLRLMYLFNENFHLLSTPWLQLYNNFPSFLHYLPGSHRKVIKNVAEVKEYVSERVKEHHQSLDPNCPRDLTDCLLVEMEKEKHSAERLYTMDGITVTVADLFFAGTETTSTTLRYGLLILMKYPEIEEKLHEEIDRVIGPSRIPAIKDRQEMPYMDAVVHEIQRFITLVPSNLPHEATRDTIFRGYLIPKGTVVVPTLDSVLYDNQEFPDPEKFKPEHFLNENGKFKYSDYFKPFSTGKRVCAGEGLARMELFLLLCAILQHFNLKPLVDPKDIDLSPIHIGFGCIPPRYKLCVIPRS

[26] = Protein binding in dog plasma; assay type: ADME, cell-free, Canis lupus familiaris; conditions: read-out: PPB (converted)
[27] = AUC (0 to 24 hrs) in rat at 300 mg/kg; assay type: ADME, organism-based; design: dose 300 mg/kg, time < 24 hr; conditions: in vivo
Rattus norvegicus [28] = test: Apparent elimination half life in rat at […], iv; assay type: ADME, organism-based; conditions: in vivo
Rattus norvegicus [29] = test: Toxicity in rat assessed as hypokalemia at 300 mg/kg for 2 weeks; assay type: organism-based; conditions: in vivo, 336 h; how it was run: as §2
[30] = Metabolic stability in dog liver microsomes assessed as UGT-mediated glucuronidation of compound by measuring half life in presence of UDPGA; assay type: ADME, Canis lupus familiaris; how it was run: as §3
Rattus norvegicus [31] = test: Toxicity in rat assessed as plasma volume expansion at 300 mg/kg for 2 weeks; assay type: organism-based; conditions: in vivo, 336 h; how it was run: as §2
[32] = Volume of distribution at steady state in cynomolgus monkey at 1 mg/kg, iv; assay type: ADME, organism-based, Macaca fascicularis; conditions: in vivo, read-out: Vdss
[33] = Metabolic stability in mouse liver microsomes assessed as UGT-mediated glucuronidation of compound by measuring half life in presence of UDPGA; assay type: ADME; how it was run: as §3
Plasma [34] = test: Drug metabolism in dog plasma assessed as ketone A formation at 1 mg/kg, iv; assay type: ADME, organism-based, Canis lupus familiaris; conditions: in vivo
Cynomolgus monkey = test: Toxicity in cynomolgus monkey assessed as HPA axis activation by measuring DHEAS level at 1 to 10 mg/kg for 7 days; assay type: organism-based, Macaca fascicularis; conditions: in vivo, 168 h
[35] = target: 11-beta-hydroxysteroid dehydrogenase 1 (Rattus norvegicus, UniProt P16232); test: Inhibition of rat 11beta-HSD1
Chain of 11-beta-hydroxysteroid dehydrogenase 1 (P16232 whole entry): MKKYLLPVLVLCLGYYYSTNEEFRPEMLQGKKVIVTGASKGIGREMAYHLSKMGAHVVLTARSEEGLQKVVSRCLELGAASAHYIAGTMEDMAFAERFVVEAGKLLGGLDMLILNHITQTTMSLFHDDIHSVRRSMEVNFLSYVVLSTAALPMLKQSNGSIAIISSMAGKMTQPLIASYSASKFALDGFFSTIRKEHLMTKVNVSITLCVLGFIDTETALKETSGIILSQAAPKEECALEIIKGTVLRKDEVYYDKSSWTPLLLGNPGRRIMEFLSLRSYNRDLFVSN

[36] = Metabolic stability in rat liver microsomes assessed as UGT-mediated glucuronidation of compound by measuring half life in presence of UDPGA; assay type: ADME; how it was run: as §3

With O=C(CC1(c2ccccc2)C2CC3CC1CC(C2)C3O)N1CC(O)C1 (stereo in doubt; form 2) the Papp A→B [1] was 10.5 ×10⁻⁶ cm/s, the AUC(0-t) at 24 h [2] was 5 µM·h and the ED50 (Mus musculus [3]) was 8.6 mg/kg. The IC50 (Cytochrome P450 2C8) was > 40 µM, the Stability (Liver [4]) was 91% and the Drug metabolism (Plasma [5]) was “Metabolite_Detected”. For the same compound, the Tmax [6] was 0.5 h, the MRT [7] was 3.3 h and the Stability (Liver [8]) was 67%. For the same compound, the Kp (in vivo) was 1 to 56, the fraction unbound [9] was 0.46 and the IC50 (Cytochrome P450 3A4) was > 40 µM. The Activity (Rattus norvegicus [10]) was “Non-Toxic”, the half-life [11] was 2.02 h and the fraction unbound [12] was 0.32. For the same compound, the clearance [13] was 21.2 mL/min/kg, the IC50 (Cytochrome P450 2B6) was > 40 µM and the Vdss (Rattus norvegicus [14]) was 0.5 L/kg. The IC50 (Cytochrome P450 2D6) was > 40 µM, the AUC(0-t) at 24 h [15] was 4.6 µM·h and the IC50 [16] was 7.9 µM. It also gave a Vd [17] of 3 L/kg, a bioavailability [18] of 20% and a bioavailability [19] of 72%. For the same compound, the IC50 (Cytochrome P450 2C9) was > 40 µM, the AUC(0-t) at 24 h [20] was 2.3 µM·h and the IC50 (Cytochrome P450 1A2) was > 40 µM. The IC50 (Cytochrome P450 2A6) was > 40 µM, the Activity (Rattus norvegicus [21]) was “Non-Toxic” and the MRT [22] was 3.5 h. The IC50 (Cytochrome P450 2C19) was > 40 µM, the half-life [23] was > 3.33 h and the EC50 (Mus musculus [24]) was 0.85 µM. For the same compound, the “Cp(f)” value (Plasma [25]) was 2 nM, the inhibition at 30 µM (hERG) was 10% and the IC50 (Cytochrome P450 2E1) was > 40 µM. For the same compound, the fraction unbound [26] was 0.43, the AUC(0-t) at 24 h [27] was ≤ 650 µM·h and the betat1/2(app) (Rattus norvegicus [28]) was 3 h. The Activity (Rattus norvegicus [29]) was “Non-Toxic”, the half-life [30] was > 3.33 h and the Activity (Rattus norvegicus [31]) was “Non-Toxic”. The Vd [32] was 4.2 L/kg, the half-life [33] was > 3.33 h and the Drug metabolism (Plasma [34]) was “Metabolite_Detected”. The Activity (Cynomolgus monkey) was “Non-Toxic”, the IC50 [35] was 0.5 µM and the half-life [36] was 0.783 h.
